This is a sample that favours compounds with a hit; in the whole collection about 1.4% have one here.
hK5 inh – blocks human kallikrein 5 protease activity; Q9Y337; recombinant hK5, fluorogenic AMC substrate cleavage; inhibition, % at 5 µM; actives 0.59% (n = 210,000);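 active = inhibition of 40% or more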;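 also: 0% = enzyme controls without compound and 100% = no-enzyme blanks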
thrombin 1536 – blocks human thrombin protease activity | actives 0.26% (n = 220,000) | inhibition, % at 5 µM | P00734 | AID 1046 | alpha-thrombin, Boc-VPR-AMC fluorogenic substrate cleavage;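 active = inhibition at or above 40%; inactive = inhibition below 40%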;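 also: 0% = enzyme with no compound and 100% = wells without enzyme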
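Material: human alpha-thrombin protein. Incubation: reaction at ambient temperature. Technique: fluorescence of released AMC, ex 355 nm, em 460 nm. Control set: no-compound enzyme wells and no-enzyme blanks. Also added: Boc-VPR-AMC substrate, 15 µM final. Buffer or medium: pH 7.5 Tris (50 mM) with NaCl 150 mM, Tween 20 0.05%.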
FXIIa inh – blocks human coagulation factor XIIa protease activity | P00748 | purified FXIIa, Boc-QGR-AMC fluorogenic substrate, 2 h | inhibition, % at 5 µM | actives 0.3% (n = 220,000) | AID 800; in the data active = inhibition above about 40%;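 also: 0% = enzyme with no compound and 100% = blank without enzyme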
Calpain2 inh – inhibitors of pig calpain II; AID 1236; actives 0.37% (n = 220,000); inhibition, % at 16 µM; purified calpain II, fluorogenic peptide substrate, 30 min;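 active = inhibition above about 50%, limit read from the data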
FXIa inh 1536 – inhibitors of human coagulation factor XIa; actives 0.14% (n = 220,000); purified FXIa, Boc-Glu-Ala-Arg-AMC fluorogenic substrate; P03951; inhibition, % at 5 µM;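 active = inhibition of at least 40%; inactive = inhibition below 40%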;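 also: fluorescence of freed AMC excited at 355 nm; 0% = enzyme without compound and 100% = no enzyme blank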
Target sequence (P03951 19-387 limits assumed): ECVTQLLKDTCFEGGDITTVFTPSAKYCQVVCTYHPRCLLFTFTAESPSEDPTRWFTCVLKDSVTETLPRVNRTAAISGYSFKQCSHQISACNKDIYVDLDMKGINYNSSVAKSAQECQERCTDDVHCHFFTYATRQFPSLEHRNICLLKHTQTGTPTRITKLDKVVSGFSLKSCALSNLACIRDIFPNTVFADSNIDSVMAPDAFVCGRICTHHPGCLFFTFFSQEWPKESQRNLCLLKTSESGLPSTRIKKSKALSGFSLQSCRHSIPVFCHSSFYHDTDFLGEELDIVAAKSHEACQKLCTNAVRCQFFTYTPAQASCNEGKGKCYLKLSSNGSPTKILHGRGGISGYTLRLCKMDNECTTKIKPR
Target sequence (P03951 388-625 limits assumed): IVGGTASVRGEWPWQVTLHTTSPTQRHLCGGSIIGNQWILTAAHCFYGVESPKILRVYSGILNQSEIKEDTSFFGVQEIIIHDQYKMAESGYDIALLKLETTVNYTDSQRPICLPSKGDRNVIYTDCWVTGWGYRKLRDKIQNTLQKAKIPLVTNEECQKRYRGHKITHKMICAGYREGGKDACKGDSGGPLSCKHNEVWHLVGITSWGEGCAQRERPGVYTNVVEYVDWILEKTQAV
* marks the source's active call; other numbers are inactive results; . = no result shown.

SMILES | hK5 inh | thrombin 1536 | FXIIa inh | Calpain2 inh | FXIa inh 1536
O=C(COC(=O)C12CC3CC(CC(O)(C3)C1)C2)NCCc1ccc(Cl)cc1 | 0.2 | 100.5* | 8.3 | -23.5 | -2.5
Cc1ccc(S(=O)(=O)Nc2cccc3c2CCCC3)cc1 | -7.4 | -8.7 | 2.0 | 33.8 | -8.4
O=C(c1ccco1)N1N=C(c2cccs2)CC1c1ccco1 (stereo unspecified) | -3.1 | -1.9 | 8.7 | 16.6 | -0.4
N#CC(c1cccc(Cl)c1)c1ccc2c(C(F)(F)F)cc(C(F)(F)F)nc2n1 (stereo unspecified) | -9.6 | -2.4 | 12.4 | 63.3* | 3.7
Cc1noc(C)c1COc1ccc(C(=O)OCc2nnc(-c3ccc(Cl)cc3)o2)cc1 | -16.6 | -1.0 | 2.1 | 51.2* | -4.8
N#Cc1c2n(c3c(=O)n(Cc4ccccc4)cnc13)CCCC2 | -21.2 | 8.8 | 44.2* | 23.0 | 15.5
O=c1cc(-c2ccccc2)nc2cc(-c3ccco3)[nH]n12 | -1.8 | -1.3 | 5.3 | -228.2 | 1.1
CC(CC(=O)O)CC(=O)Nc1cc(C(F)(F)F)cc(C(F)(F)F)c1 (stereo unspecified) | 49.9* | 4.0 | 24.6 | 1.0 | 23.1
COC(=O)CNC(c1ccccc1Cl)c1cc(Br)ccc1NS(=O)(=O)c1ccc(C)cc1 (stereo unspecified) | -19.5 | -10.7 | 7.7 | -9.8 | 1.4
Cn1c(CCc2nc3ccccc3[nH]2)nnc1SCC#N | -3.5 | 1.6 | 7.5 | 31.6 | -4.9
CCOC(=O)N1CCN(C(=O)c2oc3ccc(S(=O)(=O)N4CCCCCC4)cc3c2C)CC1 | -11.7 | -1.1 | 14.9 | 34.5 | 9.0
CN(C)c1ccnc(Oc2ccc(C(C)(C)C)cc2)c1C#N | 3.0 | -1.9 | -1.0 | 59.4* | 4.7
Cc1noc(C)c1COc1ccc(C(=O)OCC(=O)NC2CCCCC2C)cc1 (stereo unspecified) | 42.6* | 19.7 | 10.2 | 24.8 | 6.4
CCCOC(=O)c1ccc(Oc2cn[nH]c2-c2ccc(OCC(=O)NN)cc2O)cc1 | 41.0* | 13.0 | 29.9 | 25.6 | 43.5*
N=c1n(Cc2ccc(Cl)cc2)c2ccccc2n1CC(O)COc1ccccc1 (stereo unspecified) | -2.2 | -4.6 | 3.2 | 35.3 | -2.3
O=C(C1CC1)N1CCc2cc(Br)cc(S(=O)(=O)NC3CCCCC3)c21 | -4.0 | 2.3 | 16.2 | 53.4* | 2.6
COc1cccc(C(=O)N2CCSC2=S)c1 | 48.0* | 6.5 | 9.1 | -1.3 | 14.9
S=C(NCCCN1CCOCC1)Nc1ccc(Cl)cc1 | -9.7 | -13.0 | 0.6 | 17.1 | -7.5
C=CCc1c(C)[nH]c2c(OC)cccc2c1=S | 46.1* | 20.4 | 29.3 | -33.1 | 25.8
C=CCN(C(=O)C1=NN(C2CCS(=O)(=O)C2)C(=O)CC1)c1nc(-c2ccc([N+](=O)[O-])cc2)cs1 (stereo unspecified) | -0.1 | 13.9 | 3.7 | -69.4 | -1.6
CC1=C(C(N)=O)C(c2ccccn2)n2nc(-c3ccccc3Cl)nc2N1 (stereo unspecified) | 42.9* | 36.1 | 30.0 | 8.7 | 5.7
CCC(C)NCCOc1cc(C)cc(C)c1C (stereo unspecified) | 31.2 | 56.1* | . | 8.3 | 35.0
Cc1cc(C(=O)CSc2nnnn2C)c(C)n1-c1cccc(F)c1 | 34.3 | 49.2* | 22.6 | 1.9 | 13.9
Cc1nn(Cc2ccccc2)c(Cl)c1/C=C/C(=O)OCC(=O)N1CCCC1=O | -2.3 | -4.0 | 5.8 | -23.9 | 2.8
CCOC(=O)CCC(=O)NCc1ccc2c(c1)cc(C)n2C | 54.2* | 5.3 | 15.6 | 6.9 | -2.1
SMILES | hK5 inh | thrombin 1536 | FXIIa inh | Calpain2 inh | FXIa inh 1536
CCN(CC)C(=O)C(=O)Nc1ccc(OC)c(Cl)c1 | 2.2 | -6.5 | 4.4 | -10.2 | 0.2
COc1cc(Br)cc2cc(C(=O)NCC3CCCO3)c(=O)oc12 (stereo unspecified) | -7.9 | -7.8 | 1.8 | -26.1 | -16.0
O=C(CCC(=O)OCC(F)(F)C(F)F)Nc1ccccc1F | -2.4 | 8.8 | 11.4 | -13.2 | -0.4
COc1cccc(C(=O)NNC2=CC(=O)CC(C)(C)C2)c1 | -7.7 | -2.3 | 13.3 | 14.0 | 3.2
COc1cccc(Nc2nc3ccccc3n3cnnc23)c1 | 64.0* | 1.6 | 16.9 | -17.2 | 2.0
CCC(C)(C(=O)Nc1ccccc1C)N(C(=O)CNC(C)=O)c1ccccc1C (stereo unspecified) | -13.3 | -7.2 | 3.3 | 6.2 | -1.5
O=C(CSc1nnnn1-c1ccccc1)CSc1nnnn1-c1ccccc1 | -6.4 | 0.3 | 5.0 | 75.8* | -1.1
CCOC(=O)c1ccc(NC(=O)NC2CCN(CC(=O)NCc3ccc4c(c3)OCO4)CC2)cc1 | 30.2 | 43.3* | 13.7 | 12.6 | 9.8
C=C(C)CNC(=S)Nc1cccc(N)n1 | 40.8* | 10.9 | 20.5 | 18.1 | 48.0*
O=C(N/N=C/c1ccc(OCc2cnc(Cl)s2)cc1)c1ccncc1 | 26.1 | 49.5* | 66.2* | 25.4 | 28.3

Assay outcomes as filed in PubChem BioAssay.
